Source: PubChem BioAssay
Sampled rows, rich in hits. Any-hit rate of the full collection: about 3.1%.
UBC13 inh: blocks human UBC13 polyubiquitin chain formation; AID 485273; inhibition, % at 20 µM; actives 0.47% (n = 330,000); TR-FRET; P61088; in the data active means inhibition above about 45%, passing the limit was not always enough
PREPL inhibitor: human PREPL enzyme inhibition; actives 0.68% (n = 320,000); recombinant PREPL, fluorescence polarization activity-based probe; Q4J6C6; inhibition, % at 5.96 µM; AID 2751; in the data active means inhibition above about 43%;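 further: 0% = enzyme with DMSO and 100% = wells lacking enzyme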
MEKK2 WT-MEK5: raises or lowers MEK5 binding to wildtype human MEKK2 PB1 domain | bead flow cytometry, Alexa488-MEK5 binding to MEKK2 WT; actives lie on both sides | binding response (% of control), % at 10 µM | actives 1.1% (n = 290,000) | AID 1531; in the data active means binding response below about 67% or above about 130%
MEKK2mut PB1 HTS: signal of MEK5 binding to mutant human MEKK2 PB1 domain; percent response, % at 10 µM; bead flow cytometry, Alexa488-MEK5 binding to MEKK2 mutant; AID 1530; actives 0.35% (n = 290,000); in the data active means percent response above about 24%, passing the limit was not always enough
Apaf-1 inh: blocks human Apaf-1 apoptosome activity. O14727. reconstituted apoptosome caspase-3 activity, DEVD-Rh110 fluorescence. inhibition, % at 20 µM. actives 0.71% (n = 330,000); active means inhibition of at least 40% at 20 µM;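 further: plate controls were DMSO wells for no effect and DEVD-CHO caspase inhibitor wells for full effect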
Target sequence (O14727 whole entry, looked up): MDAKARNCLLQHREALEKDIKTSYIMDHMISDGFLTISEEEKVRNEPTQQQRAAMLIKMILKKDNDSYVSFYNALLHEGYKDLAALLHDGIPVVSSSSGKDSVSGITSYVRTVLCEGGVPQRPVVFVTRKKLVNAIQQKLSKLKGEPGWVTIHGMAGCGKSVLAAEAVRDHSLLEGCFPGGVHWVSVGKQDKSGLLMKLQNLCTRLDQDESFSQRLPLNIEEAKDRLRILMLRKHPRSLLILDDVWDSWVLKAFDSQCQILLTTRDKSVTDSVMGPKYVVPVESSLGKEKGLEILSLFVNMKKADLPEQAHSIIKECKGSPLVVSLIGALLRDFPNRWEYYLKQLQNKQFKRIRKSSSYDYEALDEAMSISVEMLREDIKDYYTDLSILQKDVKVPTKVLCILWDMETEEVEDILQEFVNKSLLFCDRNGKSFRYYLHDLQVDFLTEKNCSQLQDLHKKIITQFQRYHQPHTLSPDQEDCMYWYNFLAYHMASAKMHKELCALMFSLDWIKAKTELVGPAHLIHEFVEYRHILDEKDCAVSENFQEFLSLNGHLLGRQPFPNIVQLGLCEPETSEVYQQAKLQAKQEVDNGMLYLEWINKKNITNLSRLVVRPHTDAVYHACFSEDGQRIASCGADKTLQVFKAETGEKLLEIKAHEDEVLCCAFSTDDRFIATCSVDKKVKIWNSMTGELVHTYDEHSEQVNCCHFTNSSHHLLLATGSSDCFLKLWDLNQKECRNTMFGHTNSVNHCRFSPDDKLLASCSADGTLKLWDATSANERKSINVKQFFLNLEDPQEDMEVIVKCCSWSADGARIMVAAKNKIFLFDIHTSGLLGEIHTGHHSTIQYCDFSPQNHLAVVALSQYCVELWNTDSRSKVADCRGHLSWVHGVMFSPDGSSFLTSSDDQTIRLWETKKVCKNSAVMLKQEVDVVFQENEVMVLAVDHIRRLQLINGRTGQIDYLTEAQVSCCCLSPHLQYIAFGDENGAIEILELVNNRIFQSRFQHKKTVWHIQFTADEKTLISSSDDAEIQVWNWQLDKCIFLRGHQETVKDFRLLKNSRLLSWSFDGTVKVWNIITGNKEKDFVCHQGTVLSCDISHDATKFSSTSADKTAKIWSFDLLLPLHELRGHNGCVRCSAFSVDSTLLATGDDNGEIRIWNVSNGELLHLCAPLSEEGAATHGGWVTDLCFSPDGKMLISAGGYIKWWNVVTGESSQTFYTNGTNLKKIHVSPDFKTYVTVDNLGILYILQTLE
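Material: reconstituted apoptosome with Apaf-1, cytochrome c, caspase-9, procaspase-3, dATP / Buffer or medium: pH 7.5 Hepes buffer with CHAPS, BSA, DTT / Also added: cytochrome c with DEVD-Rh110 / Schedule: compound with Apaf-1, dATP, procaspase-3 30 min, then 50 min reaction, room temperature / Technique: rhodamine 110 fluorescence at Ex 480/Em 540 nm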
MEKK3 PB1 HTS: raises or lowers MEK5 binding to the human MEKK3 PB1 domain. Q99759. bead-based flow cytometry, Alexa488-MEK5 binding to MEKK3; actives lie on both sides; 0 = blocked by unlabeled MEK5, 100 = vehicle. binding response (% of control), % at 10 µM. actives 1.4% (n = 290,000). AID 1529;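 active means binding response more than 3 SD above or below the average of its plate-row segment, actives on both sides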;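 further: Alexa488 bead fluorescence after subtracting the streptavidin-only scavenger bead signal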
Apaf-1 inh conf2: Apaf-1 inhibition, single-dose confirmed | actives 25% (n = 1,800) | reconstituted apoptosome, caspase-3 DEVD-Rh110 fluorescence | shares compounds with Apaf-1 inh | inhibition, % at 20 µM | AID 504614;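 active means mean inhibition of at least 40% at 20 µM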;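 further: plate controls were DMSO wells for no effect and DEVD-CHO caspase inhibitor control wells for full effect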
Rh110 quench: Rh110 signal interference in Apaf-1 inhibitor counter-screen; shares compounds with Apaf-1 inh; Rh110 fluorescence interference, quenched caspase reaction; activation (fluorescence interference), % at 20 µM; 1,800 tested, under 10 active; AID 504615;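 active means signal rise of 40% or more at 20 µM, treated as a fluorescence artifact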
Fluor interf inh: shows fluorescence interference in the Apaf-1 inhibitor assay format. shares compounds with Apaf-1 inh. fluorescence interference counterscreen, Apaf-1 assay format. IC50, µM. 460 tested, under 10 active. AID 588538; call rule not given here
An asterisk follows results filed as active; / = no result shown; [ ] = another dose, or the depositor's remark.

SMILES	UBC13 inh	PREPL inhibitor	MEKK2 WT-MEK5	MEKK2mut PB1 HTS	Apaf-1 inh	MEKK3 PB1 HTS	Apaf-1 inh conf2	Rh110 quench	others
O=C(NCC(Cl)c1ccc2ccccc2c1)c1c(F)cccc1F (centres undefined)	8	8	99	1	8	100	/	/
N/C(=N\N=C\c1ccco1)SC1CC(=O)N(c2ccccc2)C1=O (centres undefined)	6	5	92	-6	-12	94	/	/
Fc1ccc2[nH]c3c(N4CCc5ccccc5C4)ncnc3c2c1	-5	14	108	2	8	104	/	/
Cc1c(C(=O)N2CCCC2)c(S(=O)(=O)N2CCN(c3ccccc3F)CC2)c(C)n1C	6	12	99	0	-14	97	/	/
CCOc1ccc(-n2nc3ccc(N)cc3n2)cc1	-26	/	101	5	84*	99	24	2
O=C1C(SCCO)=C(SCCO)C(=O)c2ccccc21	-124	30	/	/	97*	/	96*	0	Fluor interf inh=>100
CC(C)c1ccc(/C=N/Nc2cc(N3CCOCC3)nc(N3CCOCC3)n2)cc1	-8	21	105	0	62*	101	46*	11	Fluor interf inh=>100
CC1CC(C)CN(S(=O)(=O)c2ccc(NC(=O)c3ccc(=O)[nH]c3)cc2)C1 (centres undefined)	1	1	/	/	-13	/	/	/
O=C(O)c1ccc(-n2nnc3ccccc32)c([N+](=O)[O-])c1	-9	6	102	-5	5	100	/	/
COc1cccc(-c2cn3nc4c(nc3n2)CCCC4)c1	-41	12	88	-5	53*	94	39	3
O=C(c1ccc2ncsc2c1)N1CCCC(C(F)(F)F)C1 (centres undefined)	11	7	/	/	42*	/	31	5
[O-][n+]1cccc2c(Br)cc(Br)c(O)c21	-40	23	100	-2	73*	113	18	-1
COc1ccc(-n2c(SCC(=O)NC3CC3)nc3ccccc3c2=O)cc1OC	-5	2	/	/	-3	/	/	/
O=C(O)CCNc1cc(N2CCN(C(=O)c3ccco3)CC2)c2noc3c2c1C(=O)c1ccccc1-3	-140	38	48*[inhibitor]	-17	81*	63*[inhibitor]	73*	1	Fluor interf inh=13*
CC(NC(=O)C12CC3CC(CC(O)(C3)C1)C2)c1ccccc1 (centres undefined)	3	0	93	-6	2	98	/	/
CCOC(=O)CCCCCC(=O)Nc1ccc2c(c1)C(=O)N([C@H](C)CO)C[C@@H](C)[C@H](CN(C)S(=O)(=O)c1cn(C)cn1)O2	0	16	/	/	9	/	/	/
CCOc1ccc(/C=C/C(=O)c2ccccc2)cc1	6	9	94	-6	8	95	/	/
C=Cc1ccc(Cn2c(=O)n(CCCOC)c(=O)c3sccc32)cc1	12	12	99	1	-1	100	/	/
Oc1ccc(/C=N/Nc2cc(N3CCCC3)nc(N3CCCC3)n2)cc1O	3	13	105	-1	60*	95	89*	3	Fluor interf inh=>100
CN(C)C(=O)c1ccc(NC(=O)COc2cccc(Oc3ccccc3)c2)cc1	32	8	108	2	61*	100	35	5
CCN(CC(=O)NCc1ccc(Cl)cc1)C(=O)CN1C(=O)NC(CC)(c2ccccc2)C1=O (centres undefined)	-24	-1	104	2	6	103	/	/
Cc1c(Cl)cccc1NC(=O)C1COc2ccccc2O1 (centres undefined)	3	-14	101	3	2	102	/	/
Cc1ccc(C(=O)NCC(=O)N2CCCCCCC2)cc1	21	9	/	/	61*	/	38	5
COc1ccccc1N1CCN(C(=O)CCc2nnc3ccc(N4CCOCC4)nn23)CC1	-2	-3	99	-4	-12	98	/	/
O=C1Cc2ccccc2C(=O)N1Cc1ccccc1	-14	-1	102	-1	52*	103	76*	8	Fluor interf inh=>100
SMILES	UBC13 inh	PREPL inhibitor	MEKK2 WT-MEK5	MEKK2mut PB1 HTS	Apaf-1 inh	MEKK3 PB1 HTS	Apaf-1 inh conf2	Rh110 quench	others
Cc1cccc(-c2nc(CSc3nc4c(c(=O)[nH]3)CCC4)c(C)o2)c1	-9	4	101	-3	26	113	/	/
COc1cccc(CNc2cccc3cccnc23)c1O	-115	22	97	-1	71*	98	14	-7
CCc1ccc(N2C(=O)C(Cl)=C(Nc3ccc(C(=O)N4CCCC4)cc3)C2=O)cc1	-54	15	/	/	41*	/	7	10
Cc1c([N+](=O)[O-])c(C/C=N/O)nn1C	/	/	97	-1	/	101	/	/
CN(C)/N=C/c1cc([N+](=O)[O-])ccc1O	-15	0	103	-5	-8	106	/	/
CCCCC(CC)CN1C(=O)/C(=C/c2ccncc2)SC1=S (centres undefined)	-13	10	99	-6	42*	95	17	10
CCCN(CC(=O)Nc1ccccc1C)C(=O)C1CC(=O)N(c2cccc(C)c2C)C1 (centres undefined)	-4	11	/	/	-4	/	/	/
COc1ccc(C(C[N+](=O)[O-])c2c(C)[nH]n(-c3ccccc3)c2=O)cc1 (centres undefined)	-70	3	107	4	96*	104	65*	9	Fluor interf inh=>100
O=C(NN=C1CCCC1)c1[nH]c2ccc(Cl)cc2c1-c1ccccc1	4	0	88	-8	30	95	/	/
CCCn1nnc2c(=O)oc3ccccc3c21	12	-3	100	-1	8	98	/	/
CCN(CC(=O)Nc1ccccc1OC)C(=O)c1ccccc1Sc1ccccc1C#N	44	-4	/	/	58*	/	42*	9	Fluor interf inh=>100
CC[C@]12c3[nH]c4ccc(Cl)cc4c3CCN1C(=O)[C@@H](CC(=O)NCC13CC4CC(CC(C4)C1)C3)C[C@@H]2C(=O)N1CCN(C(=O)c2ccco2)CC1	/	/	/	/	44*	/	18	7
O=S(=O)(c1cccc(Cl)c1)N1CCN(S(=O)(=O)c2ccc3c(c2)OCCO3)CC1	-10	13	/	/	17	/	/	/
O=C1C=C(Nc2ccccc2C(=O)O)c2ccccc2C1=O	-100	12	85	-1	91*	89	93*	-1	Fluor interf inh=>100
O=C(NCc1ccccc1)c1ccc2c(=O)n(CC3CCCO3)c(=S)[nH]c2c1 (centres undefined)	8	11	105	3	9	104	/	/
COC(=O)C1=C(C)N(Cc2ccccc2)C(=NCc2ccc3c(c2)OCO3)N[C@H]1c1ccccc1	39	-10	/	/	45*	/	19	22
